# The entries come from a sample that favours hits as a whole.
# T cruzi growth-1 = T. cruzi intracellular proliferation inhibitors, primary screen, cell-based, beta-gal Tulahuen parasites, NIH3T3 host, luminescence; T. cruzi beta-gal in NIH3T3, GalScreen luminescence, 90 h; inhibition, % at 8.34 µM; 77,000 compounds, 5.9% hits; AID 624255, 2012;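 active = mean inhibition above about 93%, with at least 55% of replicates each passing it, limit read from the data, passing the limit was not always enough; inconclusive = only one of those two conditions holds; inactive = neither condition holds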
# IDH1 R132H inh = inhibitors of IDH1 R132H reductase, primary screen, biochemical, plate reader, single point; Isocitrate dehydrogenase [NADP] cytoplasmic (Homo sapiens), O75874; inhibition, % at 10 µM; 70,000 compounds, 0.18% hits; diaphorase/resazurin fluorescence, 60 min; in the data active = inhibition above about 34%; inconclusive = no clear call, values can overlap the other calls; inactive = below about 11%
# Target sequence (O75874 whole entry R132H): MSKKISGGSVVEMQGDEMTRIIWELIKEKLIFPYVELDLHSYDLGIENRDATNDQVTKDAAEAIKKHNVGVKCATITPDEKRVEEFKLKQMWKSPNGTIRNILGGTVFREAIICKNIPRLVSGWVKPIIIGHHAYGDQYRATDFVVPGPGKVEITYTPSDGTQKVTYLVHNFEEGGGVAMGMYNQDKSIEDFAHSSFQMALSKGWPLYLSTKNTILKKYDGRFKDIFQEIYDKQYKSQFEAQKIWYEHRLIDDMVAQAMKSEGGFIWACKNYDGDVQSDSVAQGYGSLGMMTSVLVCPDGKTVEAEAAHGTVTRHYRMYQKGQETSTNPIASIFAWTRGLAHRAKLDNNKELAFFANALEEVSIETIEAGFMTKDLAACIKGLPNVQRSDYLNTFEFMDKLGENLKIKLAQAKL
# KDM4C inh = inhibitors of GASC-1 (KDM4C) histone demethylase, primary screen, biochemical, single concentration HTS | GST-KDM4C 2-372, H3K9me3 peptide, LANCE TR-FRET | AID 720574, 2013 | inhibition, % at 12.5 µM | 96,000 compounds, 0.15% hits | Lysine-specific demethylase 4C (Homo sapiens), Q9H3R0;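 active = mean replicate inhibition above about 25%, with at least 55% of replicates also reaching it, limit read from the data, passing the limit was not always enough; inconclusive = only one of those two conditions met; inactive = neither condition met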
#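 Material: GST-tagged GASC-1 (JMJD2C) catalytic fragment, aa 2-372. Input: enzyme final amount 10 nM. Medium: HEPES buffer, pH 7.5, plus ascorbate. Reagent: H3K9me3 peptide substrate, Fe(II), 2-oxoglutarate. Doses: single dose. Times: reaction 30 min RT, detection step 1 h RT. Measured by: LANCE TR-FRET. Evaluation: Fall in 671/618 emission ratio as inhibition.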
# T cruzi growth-2 = T. cruzi intracellular proliferation inhibitors, confirmation, cell-based, NIH3T3 host, beta-gal parasite, luminescence, cherry-pick | 5,600 compounds, 72% hits | T. cruzi beta-gal in NIH3T3, GalScreen luminescence, 90 h | shares compounds with T cruzi growth-1 | inhibition, % at 8.35 µM;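 active = mean replicate inhibition above about 95% and at least 55% of replicates individually reaching it, limit read from the data; inconclusive = only one of the two criteria is met; inactive = neither criterion is met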
# T cruzi growth-3 = inhibitors of intracellular T. cruzi replication, confirmation, NIH3T3 host cells, beta-gal parasites, cherry-pick, set 2 | shares compounds with T cruzi growth-1 | T. cruzi beta-gal in NIH3T3, GalScreen luminescence, 90 h | inhibition, % at 2.09 µM | 5,600 compounds, 21% hits | AID 651740, 2012;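 active = mean inhibition above about 95%, with at least 55% of replicates also reaching it, limit read from the data; inconclusive = meets just one of the two conditions; inactive = meets neither condition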
# NIH3T3 tox = cytotoxicity in mouse NIH/3T3 fibroblasts, confirmation, cytotoxicity control for T. cruzi proliferation inhibitor project, cell-based, cherry-pick, single point | shares compounds with T cruzi growth-1 | NIH/3T3 viability, CellTiter-Glo ATP luminescence, 90 h | cytotoxicity (signal decrease), % at 8.35 µM | 5,600 compounds, 14% hits | AID 651742, 2012;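 active = mean signal decrease across replicates above about 35% based on untreated-well scatter, with enough replicates individually passing, limit read from the data; inconclusive = no rule stated though some were filed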
# 3T3 cytotox 2 = NIH/3T3 fibroblast cytotoxicity, confirmation, cytotoxicity control, cell-based, cherry-pick, single point, set 2; AID 651744, 2012; inhibition, % at 24.9 µM; 5,600 compounds, 56% hits; NIH/3T3 viability, CellTiter-Glo ATP luminescence, 90 h; shares compounds with T cruzi growth-1;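 active = mean loss of cell viability signal at or above a set limit, and enough replicates individually reaching it; inconclusive = meets only the mean limit or only the replicate share; inactive = meets neither condition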
# Numbers stand for hits; . = inactive; ? = inconclusive; / = no result given; ! = not confirmed by another sample.
SMILES,T cruzi growth-1,IDH1 R132H inh,KDM4C inh,T cruzi growth-2,T cruzi growth-3,NIH3T3 tox,3T3 cytotox 2
C/C=C1/CN[C@H]2Cc3c([nH]c4ccccc34)C(=O)C[C@H]1C2C(=O)OC (stereo not given in full),/,.,/,/,/,/,/
CC(C)CC#Cc1ccc2c(c1)O[C@@H](CN(C)C(=O)c1cccnc1)[C@H](C)CN([C@H](C)CO)S2(=O)=O,.,.,.,/,/,/,/
C[C@@H]1CN([C@@H](C)CO)C(=O)c2cc(NS(=O)(=O)c3cccs3)ccc2O[C@@H](C)CCCCO[C@@H]1CN(C)Cc1ccc(C(=O)O)cc1,.,/,.,/,/,/,/
C[C@@H]1CN([C@@H](C)CO)S(=O)(=O)c2ccc(C#CC3CCCCC3)cc2O[C@@H]1CN(C)Cc1cccnc1,102!,/,.,113,.,51,105
COc1ccc(NC(=O)Nc2ccc3c(c2)C(=O)N([C@@H](C)CO)C[C@H](C)[C@@H](CN(C)S(=O)(=O)c2ccc(C)cc2)OCCCC[C@@H](C)O3)cc1,97.5,.,.,111.1,.,.,.
COc1ccccc1-c1ccc2c(c1)O[C@@H](CN(C)S(=O)(=O)c1ccc(C)cc1)[C@H](C)CN([C@@H](C)CO)S2(=O)=O,126.1,/,.,99.7,.,.,45.8
Cc1ccc(C)c(NC(=O)c2ccc(OCC(=O)Nc3cccc(Cl)c3)cc2)c1,/,.,/,/,/,/,/
COc1ccccc1S(=O)(=O)N(C)C[C@H]1Oc2cc(/C=C/c3ccccc3)ccc2S(=O)(=O)N([C@H](C)CO)C[C@@H]1C,131,.,38,106,97,.,25
CN1c2ccc(-c3ccc(F)cc3)cc2[C@H]2[C@H](CCN2C(=O)C2CCOCC2)[C@@H]1CO,102,/,.,104,.,.,.
C[C@@H]1CN([C@@H](C)CO)C(=O)c2cc(C3=CCCCC3)cnc2O[C@@H]1CN(C)Cc1cccc(F)c1,112,.,.,98,.,.,44
CS(=O)(=O)N(CC(=O)NC1CC2CCC1C2)c1cc(Cl)cc(Cl)c1 (stereo not given),/,.,/,/,/,/,/
C[C@@H]1CCCCO[C@H](CN(C)Cc2ccccc2)[C@@H](C)CN([C@@H](C)CO)C(=O)c2cc(NS(=O)(=O)c3ccccc3)ccc2O1,.,.,.,/,/,/,/
C[C@@H]1CN([C@@H](C)CO)S(=O)(=O)c2ccc(C3=CCCC3)cc2O[C@H]1CN(C)C(=O)C1CCCCC1,?,/,.,.,.,.,41
C[C@@H]1CN([C@H](C)CO)C(=O)c2cc(NS(=O)(=O)c3ccccc3)ccc2O[C@@H](C)CCCCO[C@@H]1CN(C)S(=O)(=O)c1ccc(Cl)cc1,?,.,.,/,/,/,/
C[C@@H]1CCCCO[C@H](CN(C)C(=O)Nc2cccc3ccccc23)[C@H](C)CN([C@H](C)CO)C(=O)c2cc(NS(=O)(=O)c3ccccc3)ccc2O1,/,/,.,/,/,/,/
CC(C)NC(=O)N(C)C[C@@H]1Oc2cc(-c3ccncc3)ccc2S(=O)(=O)N([C@H](C)CO)C[C@H]1C,118.9,.,.,?,.,.,.
O=C(Cn1ccc([N+](=O)[O-])n1)Nc1cc(F)ccc1F,/,.,/,/,/,/,/
O=C(C[C@H]1C[C@@H]2c3cc(NC(=O)Nc4ccccc4)ccc3O[C@@H]2[C@H](CO)O1)NCc1cccc(F)c1,.,.,.,/,/,/,/
C[C@@H]1CN([C@@H](C)CO)C(=O)c2cc(NS(=O)(=O)c3ccc(Cl)cc3)ccc2O[C@H]1CN(C)Cc1ccc(C(=O)Nc2ccccc2N)cc1,.,/,.,/,/,/,/
Cc1cccc(S(=O)(=O)N(C)C[C@H]2OCc3ccccc3-c3c(n(C)c4ccccc34)C(=O)N([C@@H](C)CO)C[C@H]2C)c1,98.7,.,.,99.6,108.5,.,.

# From PubChem BioAssay
